What is called inhibition is the change of the read-out against control, counted positive when it falls.

Experimental findings from PubChem BioAssay AID1242 (PCMD, 2008) are described below.

A short description of this experiment: clotrimazole potentiators killing C. albicans biofilm, primary screen, 4-compound mixtures (AID 1242).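 Note: compounds exposed to preformed 24 h biofilms for 48 h; 0% = untreated biofilm control and 100% = clotrimazole plus chlorhexidine kill blank.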 The note with it: C. albicans biofilm persisters + clotrimazole, fluorescence viability, primary screen in compound mixtures, stronger effect = higher value. In outline:
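Test system: C. albicans biofilms. Buffer or medium: RPMI/MOPS medium, pH 7.0. Timing: 48 h compound exposure at 37 °C. Technique: Alamar Blue fluorescence. Evaluation: percent inhibition of biofilm viability.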

The mark [1] stands for this setting: measured here: individual compound retest, at 61 µM.

Out of some 120,000 compounds screened, about 20 (0.02%) were called active. The sample holds actives, similar compounds and a random draw of the others, so the mix is not that of the screen.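 Rule for the calls: active = inhibition above 30.3% in the primary screen of four-compound pools, then above 30% when the compound was retested; inconclusive = passed the primary limit but could not be retested; inactive = the rest.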

Consider `CCc1ccc(Nc2nnc(SCC(=O)c3ccc4c(c3)NC(=O)CO4)s2)cc1`, for which, where the note is “at 7.6 µM unless noted”, the inhibition was 10.2% (inactive). For the compound `COc1ccc(C(=O)OCC(=O)NCC2CCCO2)cc1[N+](=O)[O-]` (centres undefined), the inhibition (at 7.6 µM unless noted) is 12.1% (inactive). On the same count and under the same terms, the result for `CN(c1ccccc1)S(=O)(=O)c1cc(C(=O)OCC(=O)N2CCN(C(=O)c3ccco3)CC2)ccc1Cl` reads 13.3% (inactive). Take `COc1cc2c(cc1OC)CC1(CCCCC1)N=C2`: under “at 7.6 µM unless noted”, the inhibition was 4.41% (inactive). For the compound `Cc1ccc(C2CC(c3cccc(NS(C)(=O)=O)c3)=NN2S(C)(=O)=O)cc1` (centres undefined), the inhibition (at 7.6 µM unless noted) was 16% (inactive). Still for that read-out and setting: the result for `COCCC(=O)Nc1ccc2c(c1)CN(C(=O)CCOC)CC2` reads 18% (inactive); that for `CC(C)(C)c1cc(NC(=O)NN2CCOCC2)nn1-c1c(Cl)cc(Cl)cc1Cl`, 5.67% (inactive). Regarding `C=CCOCCN(C)C1=NS(=O)(=O)c2ccccc21`, under “at 7.6 µM unless noted”, the inhibition is 3.65% (inactive). With `CN(C)S(=O)(=O)c1cccc(NC(=O)COC(=O)c2cc(=O)[nH]c(=O)[nH]2)c1`, where the note is “at 7.6 µM unless noted”, the inhibition was 26.1% (inactive). `CCOCCCN(C(=O)Cn1nnc(-c2ccc(OC)c(OC)c2)n1)C(CC)C(=O)NC1CCCC1` (centres undefined): the inhibition (at 7.6 µM unless noted) was 18.7% (inactive).

Regarding `Cc1cccc(N2CCN(c3ccc(C(N)=O)cc3[N+](=O)[O-])CC2)c1C`, where the note is “at 7.6 µM unless noted”, the inhibition was 16.6% (inactive). Still for that read-out and setting: the result for `CCOC(=O)C1CCN(CCC(=O)Nc2cccc(C)c2)CC1` reads 9.47% (inactive). Take `OCCC1CN(Cc2cccc(OC3CCCC3)c2)CCN1Cc1ccsc1` (centres undefined): where the note is “at 7.6 µM unless noted”, the inhibition was 13.6% (inactive). With `CN(C)N(C)C(=O)C(O)(c1ccccc1)c1ccccc1`, where the note is “at 7.6 µM unless noted”, the inhibition is 8.15% (inactive).

On to `CCOc1ccc(NS(=O)(=O)c2ccc(C)c(C(N)=O)c2)cc1`, for which the inhibition (at 7.6 µM unless noted) was 13.4% (inactive). With `CCC(C)(C)NC(=O)/C=C/c1cc(OC)c(OC)c(S(=O)(=O)N2CCc3ccccc32)c1`, the inhibition (at 7.6 µM unless noted) is 12.1% (inactive).

With `Cc1ccc(S(=O)(=O)/N=C(/Nc2ccc3[nH]c(=O)[nH]c3c2)c2ccccc2)cc1`, the inhibition (at 7.6 µM unless noted) is 25.2% (inactive).

Turning to `CCCCN(CC)CCNC(=O)CCNC(=O)Cn1ccc2ccccc2c1=O`, the inhibition (at 7.6 µM unless noted) was 8.03% (inactive).

With `CN(CC(O)COc1ccc(S(=O)(=O)N2CCOCC2)cc1Cl)C1CCCCC1` (centres undefined), the inhibition (at 7.6 µM unless noted) is 28.8% (inactive). For the compound `Nc1nc(NCC2CCCO2)nc(Nc2ccccc2F)c1[N+](=O)[O-]` (centres undefined), the inhibition (at 7.6 µM unless noted) is 13.6% (inactive).

For `Cn1nc(C(C)(C)C)c([N+](=O)[O-])c1C(N)=O`, the inhibition was 56.6% (inactive) (at 7.6 µM) and -53.4% under setting [1]. Consider `O=C1N(c2ccccc2)C(=Nc2ccccc2)SC12CC2`, for which, where the note is “at 7.6 µM unless noted”, the inhibition was 16.8% (inactive). On to `CCN(CC)CCN(C(=O)c1ccc(N2C(=O)CCC2=O)cc1)c1nc2cc3c(cc2s1)OCO3`, for which, where the note is “at 7.6 µM unless noted”, the inhibition was 4.15% (inactive).

Turning to `CCC(=O)NC(=S)Nc1ccc(NC(=O)c2ccco2)c(Cl)c1`, the inhibition (at 7.6 µM unless noted) is 2.96% (inactive). Turning to `O=C(c1cccc([N+](=O)[O-])c1)N1CCN(C(=O)c2ccco2)CC1`, the inhibition (at 7.6 µM unless noted) is 0.32% (inactive).

Consider `COC(=O)c1cccc(NS(C)(=O)=O)c1`, for which the inhibition (at 7.6 µM unless noted) was 13.2% (inactive). `Cn1ccc(NC(=O)Nc2ccc(Cl)cc2)n1`: where the note is “at 7.6 µM unless noted”, the inhibition is 16.2% (inactive). As for `Cc1ccc(O)c(NC(=S)NC(=O)COc2ccc(Br)cc2)c1`, where the note is “at 7.6 µM unless noted”, the inhibition was 9.22% (inactive). Still for that read-out and setting: the value for `CCN(CC)C(=O)C(=O)Nc1cccc(Br)c1` was 10% (inactive). Consider `COc1ccccc1CNC(=O)CNC(=O)c1cn(-c2ccccc2OC)c(=O)c2ccccc12`, for which the inhibition (at 7.6 µM unless noted) was 24.6% (inactive). As for `OCCC1CN(Cc2ccc(Oc3ncccn3)cc2)CCN1CCc1ccccc1` (centres undefined), under “at 7.6 µM unless noted”, the inhibition was 23.9% (inactive). With `CC(NCc1nc2ccccc2n1C)C12CC3CC(CC(C3)C1)C2` (centres undefined), the inhibition was 63.4% (inactive) (at 7.6 µM) and 0.64% under setting [1]. Take `O=C(NC(=S)Nc1ccc(S(=O)(=O)Nc2ncccn2)cc1)c1cccc(Br)c1`: the inhibition (at 7.6 µM unless noted) was 20.2% (inactive). Same read-out and setting: the result for `Nc1c(N(CCO)C(=O)C2CCCCC2)c(=O)[nH]c(=O)n1Cc1ccccc1` reads 4.09% (inactive); that for `Cc1cc(C)c(C)c(S(=O)(=O)N[C@@H](C)C(=O)OC(C)C(=O)NC(N)=O)c1C` (some centres undefined), 14.7% (inactive).

On to `Cc1ccc(S(=O)(=O)/N=C(\N)c2ccc(F)cc2)cc1`, for which the inhibition (at 7.6 µM unless noted) was 3.79% (inactive). The same measure, in the same setting: the value for `O=C(OCc1ccc([N+](=O)[O-])cc1)c1ccccn1` was 15% (inactive).

In the case of `Cc1cc(C)n(-c2ccc(C(=O)O)cc2[N+](=O)[O-])n1`, the inhibition (at 7.6 µM unless noted) was 2.45% (inactive). In the case of `COc1cc(N/C=C2\CC(=O)NC(C)=C2C#N)cc(OC)c1OC`, the inhibition (at 7.6 µM unless noted) was 14.1% (inactive). For `O=C(Nc1ccc(F)cc1)N1CCCC(c2nc3c(nnn3Cc3ccccc3Cl)c(=O)[nH]2)C1` (centres undefined), the inhibition (at 7.6 µM unless noted) was 11.9% (inactive). With `NC(=O)Cc1nc2scc(-c3ccc(Cl)cc3)c2c(=O)[nH]1`, for the setting “at 7.6 µM unless noted”, the inhibition was 4.85% (inactive).

Take `CC(=O)Nc1ccc(OCC(=O)NCc2ccc(C)cc2)cc1`: the inhibition (at 7.6 µM unless noted) is 10.5% (inactive).

In the case of `COc1ccc(C2NC(=S)NC3=C2CCc2ccccc23)cc1OC` (centres undefined), for the setting “at 7.6 µM unless noted”, the inhibition is 18.9% (inactive).

For `COc1ccc(Cl)cc1CSc1ncn[nH]1`, where the note is “at 7.6 µM unless noted”, the inhibition was 13.5% (inactive). Regarding `COc1cccc(-n2c(=S)sc3c(=O)n(-c4ccccc4OC)c(SCC4OCCO4)nc32)c1`, where the note is “at 7.6 µM unless noted”, the inhibition was 28.1% (inactive). Still for that read-out and setting: the value for `OC1CCCN(c2ncnc3c2nnn3Cc2c(F)cccc2Cl)C1` (centres undefined) was 19.6% (inactive); that for `Cc1cnc(C(=O)OCC(=O)N2CCc3ccccc32)cn1` was -4.77% (inactive); that for `COCCn1c(C)cc(C(=O)CSc2nc3ccccc3c(=O)n2C(C)COC)c1C` (centres undefined) was 8.22% (inactive). Regarding `Cc1nc(CNS(=O)(=O)c2cc([N+](=O)[O-])ccc2C)cs1`, the inhibition (at 7.6 µM unless noted) is 22.4% (inactive). Regarding `CCCCCCCC(=O)OC(CN1CCCCCC1)CN1CCCC1=O` (centres undefined), under “at 7.6 µM unless noted”, the inhibition is 0.73% (inactive). On the same count and under the same terms, the result for `COc1ccccc1N1CCN(C(=O)CSc2ncnc3c2cnn3-c2ccc(C)c(C)c2)CC1` reads 19.7% (inactive). Consider `CCOc1cc(C2C(C(=O)OC(C)C)=C(C)NC3=C2C(=O)CCC3)cc([N+](=O)[O-])c1O` (centres undefined), for which, under “at 7.6 µM unless noted”, the inhibition is 16.6% (inactive).
